Assay outcomes (PubChem BioAssay)
Runt-CBFb FRET: blocks binding of human RUNX1 Runt domain to CBFb; Q01196+Q13951; Cerulean-Runt/Venus-CBFb FRET ratio 530/480, 1 h; inhibition, % at 20 µM; actives 0.46% (n = 220,000); AID 1496;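 active means inhibition over about 50% at 20 µM in the single-dose screen, limit read from the data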;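 further: 0% = DMSO wells and 100% = excess unlabeled CBFb competitor control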
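test system = Cerulean-tagged RUNX1 Runt domain (FRET donor) fusion protein | reagent = Venus-CBFb binding partner, 100 nM | incubation = protein complex preformed 1 h, compound exposure 1 h, room temperature, dark | detection = FRET fluorescence | read-out basis = loss of energy transfer signal | controls = 5 µM unlabeled CBFb as full-inhibition high control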
PERK inhibitor: blocks human PERK kinase. CHO PERK-DD fusion, SEAP luminescence translation reporter. inhibition, % at 5.6 µM. actives 0.17% (n = 220,000);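 active means inhibition above the mean inhibition of all tested compounds plus 3 SD, set separately per screening campaign, cut at about 2.9% in these data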;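 further: PERK kinase domain activated by AP20187 dimerizer at 100 nM; 0% = DMSO with dimerizer and 100% = rapamycin at 8.4 µM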
eIF4E 4G PPI: eIF4E/eIF4G interaction inhibition in translation initiation | actives 0.37% (n = 220,000) | AID 782 | TR-FRET eIF4E-eIF4GI(517-606) binding, 2 h | P63073+Q04637 | inhibition, % at 21.7 µM;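 active means inhibition above about 30%, limit read from the data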;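 further: 0% = full FRET control wells and 100% = background wells lacking eIF4GI fragment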
Target sequence (P63073 whole entry, looked up, the tested form may be a part): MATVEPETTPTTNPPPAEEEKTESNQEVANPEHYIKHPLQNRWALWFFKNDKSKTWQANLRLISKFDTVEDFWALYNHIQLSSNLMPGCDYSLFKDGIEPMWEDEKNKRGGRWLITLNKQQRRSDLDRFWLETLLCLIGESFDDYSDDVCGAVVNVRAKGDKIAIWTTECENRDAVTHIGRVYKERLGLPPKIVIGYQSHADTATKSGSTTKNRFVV
Target sequence (Q04637 whole entry, looked up, the tested form may be a part): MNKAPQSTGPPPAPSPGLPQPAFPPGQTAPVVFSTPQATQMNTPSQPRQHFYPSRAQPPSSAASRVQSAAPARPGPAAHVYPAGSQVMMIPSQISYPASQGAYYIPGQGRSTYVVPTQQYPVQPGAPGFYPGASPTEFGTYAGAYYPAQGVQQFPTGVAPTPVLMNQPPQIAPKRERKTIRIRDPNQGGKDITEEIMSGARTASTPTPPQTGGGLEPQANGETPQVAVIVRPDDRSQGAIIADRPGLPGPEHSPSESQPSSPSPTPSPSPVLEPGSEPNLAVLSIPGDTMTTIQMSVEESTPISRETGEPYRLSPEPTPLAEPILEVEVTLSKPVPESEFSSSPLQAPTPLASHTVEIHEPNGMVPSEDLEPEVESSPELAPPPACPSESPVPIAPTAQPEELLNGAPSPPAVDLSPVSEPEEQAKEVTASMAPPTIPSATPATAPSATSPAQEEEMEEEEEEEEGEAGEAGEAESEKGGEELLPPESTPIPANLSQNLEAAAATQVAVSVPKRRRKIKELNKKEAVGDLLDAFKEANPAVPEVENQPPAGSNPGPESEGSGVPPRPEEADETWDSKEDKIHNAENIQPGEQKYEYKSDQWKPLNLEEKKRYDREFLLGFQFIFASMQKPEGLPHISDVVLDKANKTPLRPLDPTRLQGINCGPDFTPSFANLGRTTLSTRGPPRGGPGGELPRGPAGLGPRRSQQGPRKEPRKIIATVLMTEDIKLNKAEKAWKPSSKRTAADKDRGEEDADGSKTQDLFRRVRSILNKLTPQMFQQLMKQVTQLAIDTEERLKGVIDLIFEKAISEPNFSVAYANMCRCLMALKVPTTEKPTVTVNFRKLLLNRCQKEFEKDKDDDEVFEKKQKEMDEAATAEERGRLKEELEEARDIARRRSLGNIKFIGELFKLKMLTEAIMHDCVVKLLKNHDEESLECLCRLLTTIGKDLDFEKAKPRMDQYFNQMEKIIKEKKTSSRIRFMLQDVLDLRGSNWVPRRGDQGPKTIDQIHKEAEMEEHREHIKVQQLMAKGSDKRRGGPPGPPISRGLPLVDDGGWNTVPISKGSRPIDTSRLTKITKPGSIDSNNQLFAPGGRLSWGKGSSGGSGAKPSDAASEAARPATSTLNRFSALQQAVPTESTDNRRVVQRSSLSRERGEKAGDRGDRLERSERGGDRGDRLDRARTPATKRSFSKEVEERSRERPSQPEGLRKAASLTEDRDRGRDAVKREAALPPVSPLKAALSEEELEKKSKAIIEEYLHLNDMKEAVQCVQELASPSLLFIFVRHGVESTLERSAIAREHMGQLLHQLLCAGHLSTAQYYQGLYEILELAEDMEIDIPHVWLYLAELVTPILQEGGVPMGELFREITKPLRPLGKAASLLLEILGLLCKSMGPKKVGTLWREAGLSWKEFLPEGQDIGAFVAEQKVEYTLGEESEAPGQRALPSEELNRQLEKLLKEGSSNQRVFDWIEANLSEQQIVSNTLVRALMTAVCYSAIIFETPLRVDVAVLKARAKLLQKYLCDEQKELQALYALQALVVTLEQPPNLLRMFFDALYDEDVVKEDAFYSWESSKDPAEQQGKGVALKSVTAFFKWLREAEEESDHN
RanGTP-Impb inh: disruptors of Ran-importin-beta complex formation – biochemical, FRET, CFP-Ran, YFP-importin-beta, homogeneous, primary screen | cell-free CFP-Ran/YFP-importin-beta FRET ratio | inhibition, % (test concentration not listed) | actives 1.1% (n = 300,000) | AID 2216;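 active means more than half of the replicate wells show a fall in the fluorescence ratio signal beyond about 16%, limit read from the data, passing the limit was not always enough; inconclusive means exactly half of the replicate wells pass the set limit; inactive means fewer than half of replicates pass the limit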;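 further: 0% = DMSO wells and 100% = Ran loaded with GDP instead of GTP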
Runt-SMMHC FRET: inhibitors of human RUNX1 Runt domain binding to CBFb-SMMHC | AID 1434 | Cerulean-Runt/Venus-CBFb-SMMHC FRET ratio 530/480, 1 h | actives 0.74% (n = 220,000) | inhibition, % at 20 µM;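 active means mean inhibition across duplicate retests at 20 µM reaching about 50%, limit read from the data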;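 further: 0% = DMSO wells and 100% = wells with excess untagged CBFb-SMMHC; inhibitors lower the FRET ratio by blocking Runt binding to CBFb-SMMHC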
Hck Nef HTS: blocks Nef-activated human Hck kinase | P08631 | Recombinant Hck-YEEI plus Nef, Z-Lyte FRET kinase assay | inhibition, % at 20 µM | actives 0.68% (n = 220,000) | AID 463187;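 active means Hck-Nef kinase inhibition above about 50%, limit read from the data; inactive means inhibition below that limit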;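 further: 0% = DMSO with Hck plus Nef and 100% = Hck alone without Nef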
The depositor's hits bear a star. Shown are actives, neighbours in structure and some others; about 2.2% of the full set was active somewhere.

CCOC(=O)C1=C(C)N=C2SC=C(C)N2C1c1ccc(OC)cc1 (stereo not drawn) was read as Runt-CBFb FRET 23, PERK inhibitor 0, eIF4E 4G PPI 1, RanGTP-Impb inh 10, Runt-SMMHC FRET 60* and Hck Nef HTS 17.
Screening COCCn1c(N)c(C(=O)NCC2CCCO2)c2nc3ccccc3nc21 (stereo not drawn) returned Runt-CBFb FRET 70*, PERK inhibitor -1, RanGTP-Impb inh 94*, Runt-SMMHC FRET 79* and Hck Nef HTS 40.
Cc1cccn2c(=O)c3cc(C(=O)NCCN4CCOCC4)c(=N)n(CCCN4CCOCC4)c3nc12 was read as RanGTP-Impb inh 131*.
`COCCn1c(=N)c(S(=O)(=O)c2ccc(F)cc2)cc2c(=O)n3ccccc3nc21` gave RanGTP-Impb inh 160*.
Screening COCCn1c(=N)c(S(=O)(=O)c2ccc(Br)cc2)cc2c(=O)n3ccccc3nc21 returned RanGTP-Impb inh 119*.
For N=c1oc2cc(O)ccc2cc1C(=O)Nc1ccccn1 the results were Runt-CBFb FRET 20, PERK inhibitor 0, eIF4E 4G PPI 2, Runt-SMMHC FRET 87* and Hck Nef HTS 115*.
`O=c1c(/C=C(\O)c2ccccc2)nc2ccccc2n1-c1ccccc1` gave Runt-CBFb FRET -101, PERK inhibitor 2, eIF4E 4G PPI -3, RanGTP-Impb inh 72*, Runt-SMMHC FRET -66 and Hck Nef HTS -2.
`Cc1cccc(N=c2oc3cc(O)ccc3cc2C(N)=O)c1` gave Runt-CBFb FRET 10, PERK inhibitor 0, eIF4E 4G PPI -3, RanGTP-Impb inh -2, Runt-SMMHC FRET 79* and Hck Nef HTS 153*.
O=c1[nH]c(-c2ccc(F)cc2)nc2c1sc(=S)n2-c1ccccc1 was read as Runt-CBFb FRET -1, PERK inhibitor 1, eIF4E 4G PPI -1, RanGTP-Impb inh 0, Runt-SMMHC FRET 3 and Hck Nef HTS 1.
CCCCNC(=O)C1CC(c2cccc(F)c2)=NO1 (stereo not drawn) was read as Runt-CBFb FRET 1, eIF4E 4G PPI 3, RanGTP-Impb inh 1, Runt-SMMHC FRET 12 and Hck Nef HTS 23.
`N=c1oc2cc(O)ccc2cc1C(=O)Nc1ccc(Br)cc1` gave RanGTP-Impb inh 167*.
`CCN(Cc1ccccc1)c1ccc(/C=N/NC(=S)NC(C)C)cc1` gave Runt-CBFb FRET 19, PERK inhibitor 1, eIF4E 4G PPI 4, RanGTP-Impb inh -2, Runt-SMMHC FRET 34 and Hck Nef HTS 2.
Screening COCCNC(=O)C(c1ccc(F)cc1)N(C(=O)CCC(=O)Nc1nccs1)c1ccc(C)cc1 (stereo not drawn) returned Runt-CBFb FRET -3, PERK inhibitor 0, eIF4E 4G PPI 2, RanGTP-Impb inh 1, Runt-SMMHC FRET -2 and Hck Nef HTS 21.
`O=[N+]([O-])c1cccn2cc(-c3ccc(Br)cc3)nc12` gave Runt-CBFb FRET 7, PERK inhibitor 1, eIF4E 4G PPI 2, RanGTP-Impb inh 2, Runt-SMMHC FRET 7 and Hck Nef HTS 1.
O=c1c(O)c(-c2cccs2)oc2ccccc12 was read as Runt-CBFb FRET 19, PERK inhibitor -1, eIF4E 4G PPI -14, RanGTP-Impb inh 93*, Runt-SMMHC FRET 79* and Hck Nef HTS -6.
COc1ccc2cc(C(N)=O)/c(=N\NC(=O)c3ccccc3)oc2c1 was read as RanGTP-Impb inh 14.
Screening O=C(O)CC1S/C(=N/N=C/c2ccc(-c3ccc(Cl)cc3[N+](=O)[O-])o2)NC1=O (stereo not drawn) returned Runt-CBFb FRET 27, PERK inhibitor 0, eIF4E 4G PPI 4, RanGTP-Impb inh 1, Runt-SMMHC FRET 14 and Hck Nef HTS 1.
Screening CC(=O)c1nnn(-c2c(F)cccc2F)c1C returned Runt-CBFb FRET -2, PERK inhibitor 3.1*, eIF4E 4G PPI 3, RanGTP-Impb inh 2, Runt-SMMHC FRET 0 and Hck Nef HTS 6.
Screening COCCCn1c(C(=O)Nc2ccc3c(c2)OCO3)cc2c(=O)n3ccccc3nc21 returned RanGTP-Impb inh -1.
Screening COC(=O)c1c(N(S(C)(=O)=O)S(C)(=O)=O)sc2c1CCN(c1ncc(C(F)(F)F)cc1Cl)C2 returned Runt-CBFb FRET 65*, PERK inhibitor 0, eIF4E 4G PPI -2, RanGTP-Impb inh 2, Runt-SMMHC FRET 79* and Hck Nef HTS 1.
Screening COc1ccc(C)cc1NC(=O)CN(c1ccc(C)cc1)S(C)(=O)=O returned Runt-CBFb FRET -4, PERK inhibitor 0, eIF4E 4G PPI 1, RanGTP-Impb inh 0, Runt-SMMHC FRET -1 and Hck Nef HTS 15.
Screening Cc1c(NS(=O)(=O)c2cccs2)cccc1-c1nc2cccnc2s1 returned Runt-CBFb FRET -1, PERK inhibitor -1, eIF4E 4G PPI -1, RanGTP-Impb inh -4, Runt-SMMHC FRET -2 and Hck Nef HTS 6.
Cc1ccc(C)c(C2NC(=O)c3ccccc3N2)c1 (stereo not drawn) was read as Runt-CBFb FRET -2, PERK inhibitor 1, eIF4E 4G PPI -12, RanGTP-Impb inh -1, Runt-SMMHC FRET 6 and Hck Nef HTS 28.
`CCOC(=O)c1cc2c(=O)n3ccccc3nc2n(CCOC)c1=NC(=O)c1c(-c2c(F)cccc2Cl)noc1C` gave Runt-CBFb FRET 68*, PERK inhibitor 0, eIF4E 4G PPI -1, Runt-SMMHC FRET 86* and Hck Nef HTS 39.
Screening NC(=O)C1CCN(C(=O)/C=C/c2cc(Br)ccc2F)CC1 returned Runt-CBFb FRET 2, PERK inhibitor 1, eIF4E 4G PPI 0, RanGTP-Impb inh 2, Runt-SMMHC FRET 0 and Hck Nef HTS 24.
For CN1CCc2c(C#N)c(N3CCOCC3)nc(NCC3CCCO3)c2C1 (stereo not drawn) the results were Runt-CBFb FRET 33, PERK inhibitor -1, eIF4E 4G PPI -4, RanGTP-Impb inh 70*, Runt-SMMHC FRET 6 and Hck Nef HTS 11.
O=C(O)[C@H]1CCCC[C@H]1C(=O)Nc1ccc(S(=O)(=O)N2CCOCC2)cc1 was read as RanGTP-Impb inh 17*.
For CC1OC(OC2C(OC3C(O[C@H]4CC[C@]5(C)C6C=C[C@]78OC[C@@]9(CC[C@@H](C)[C@H](C)C97)[C@H](O)C[C@@]8(C)[C@]6(C)CC[C@H]5C4(C)C)OC(C)C(O)C3O)OC(CO)C(O)C2O)C(O)C(O)C1O (stereo partly drawn) the results were Runt-CBFb FRET 6, eIF4E 4G PPI 56*, RanGTP-Impb inh -1, Runt-SMMHC FRET -2 and Hck Nef HTS 24.
CC(C)c1ccc(-c2nc(N3CCCC3)nc3n[nH]c(N)c23)cc1 was read as Runt-CBFb FRET -4, PERK inhibitor 0, eIF4E 4G PPI 5, RanGTP-Impb inh 0, Runt-SMMHC FRET 1 and Hck Nef HTS 1.
For Cc1ccc(/C=C2/NC(=O)N(Cc3ccccc3)C2=O)o1 the results were Runt-CBFb FRET 28, PERK inhibitor 0, eIF4E 4G PPI 12, RanGTP-Impb inh -1, Runt-SMMHC FRET 25 and Hck Nef HTS 7.
For COCCn1c(N)c(C(=O)NCc2cccs2)c2nc3ccccc3nc21 the results were Runt-CBFb FRET 14, PERK inhibitor -1, eIF4E 4G PPI -18, RanGTP-Impb inh 84*, Runt-SMMHC FRET 70* and Hck Nef HTS 44.
